Experimental data as given in PubChem BioAssay AID488830 (Molecular Libraries Program, Specialized Chemistry Center, …, 2010).
The source made the active and inactive calls.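 How the source made its calls: active means IC50 at or below 10 µM; inactive means the rest.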

System: HeLa UbG76V-GFP reporter turnover, GFP imaging
Experiment: blockers of UbG76V-GFP proteasomal turnover – imaging, human cell line, second optimization round, SAR follow-up (AID 488830)
Summary of the method: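 Buffer or medium: Chase medium with 2.5% FBS plus cycloheximide (50 µg/mL) | Material: UbG76V-GFP reporter HeLa cells | Detection: GFP fluorescence imaging, mean per-cell intensity over ~500 cells | Times: 1 h MG132 pre-treatment, then compound chase imaged 70–170 min | Read-out: IC50 from % remaining degradation rate constant | Also added: 4 µM MG132 reporter-loading pre-treatment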

Row | SMILES | IC50
1 | Clc1ccc(CNc2nc(Cl)nc3ccccc23)cc1 | 14 µM (inactive)
2 | COc1cccc(CNc2nc(Nc3cccc(Cl)c3)nc3ccccc23)c1 | 9.9 µM
3 | COc1ccccc1CNc1nc(Nc2cccc(Cl)c2)nc2ccccc12 | 11 µM (inactive)
4 | Fc1cccc2nc(NCc3ccccc3)nc(NCc3ccccc3)c12 | 13 µM (inactive)
5 | Cc1ccc(CNc2nc(Cl)nc3ccccc23)cc1 | > 25 µM (inactive)
6 | Cc1ccc(Nc2nc(NCc3ccccc3)c3ccccc3n2)cc1F | 5.2 µM
7 | O=C1C(C=NCC2CCCO2)=C(O)c2ccccc21 (stereo unspecified) | > 25 µM (inactive)
8 | COc1ccc2nc(NCc3ccccc3)nc(NCc3ccccc3)c2c1 | 8.6 µM
9 | Fc1ccc2nc(NCc3ccccc3)nc(NCc3ccccc3)c2c1 | 8.2 µM
10 | Clc1cccc(Nc2nc(NCc3ccccc3Cl)c3ccccc3n2)c1 | 18 µM (inactive)
11 | COc1ccc(F)cc1Nc1nc(NCc2ccccc2)c2ccccc2n1 | 9.3 µM
12 | Clc1ccc(CNc2nc(Nc3cccc(Cl)c3)nc3ccccc23)cc1 | 7.6 µM
13 | CC(C)n1c2ccccc2c2nnc(SCC(=O)OCN3C(=O)c4ccccc4C3=O)nc21 | 20 µM (inactive)
14 | COc1ccc(Nc2nc(Nc3ccc(OC)cc3)c3ccccc3n2)cc1 | 23 µM (inactive)
15 | c1ccc(Nc2nc(Nc3ccccc3)c3ccccc3n2)cc1 | 7.2 µM
16 | O=C(NCc1ccco1)c1cc(S(=O)(=O)N2CCOCC2)ccc1Cl | > 25 µM (inactive)
17 | Cc1ccc(F)cc1Nc1nc(NCc2ccccc2)c2ccccc2n1 | 5 µM
18 | Cc1c(Cl)cccc1Nc1nc(NCc2ccccc2)c2ccccc2n1 | 5.5 µM
19 | COc1c(Cl)cccc1Nc1nc(NCc2ccccc2)c2ccccc2n1 | 6.3 µM
20 | Cc1ccc(Nc2nc(Nc3ccc(C)cc3)c3ccccc3n2)cc1 | 21 µM (inactive)
21 | Clc1cccc(CNc2nc(Nc3cccc(Cl)c3)nc3ccccc23)c1 | 15 µM (inactive)
22 | Cc1cccc(CNc2nc(Nc3cccc(Cl)c3)nc3ccccc23)c1 | 9.7 µM
23 | Cc1ccc(CNc2nc(Nc3cccc(Cl)c3)nc3ccccc23)cc1 | 12 µM (inactive)
24 | FC(F)(F)c1ccc2c(NCc3ccccc3)nc(NCc3ccccc3)nc2c1 | 19 µM (inactive)
25 | N#Cc1ccc2c(NCc3ccccc3)nc(NCc3ccccc3)nc2c1 | 21 µM (inactive)
26 | COc1cccc(CNc2nc(Cl)nc3ccccc23)c1 | 13 µM (inactive)
27 | c1ccc(CNc2nc(N3CCCc4ccccc43)nc3ccccc23)cc1 | 10 µM (inactive)

Row | SMILES | IC50
28 | O=[N+]([O-])c1cccc(Nc2nc(NCc3ccccc3)c3ccccc3n2)c1 | 19 µM (inactive)
29 | CCOC(=O)NC(NC(=O)OCC)C(=O)c1ccc(F)cc1 | > 25 µM (inactive)
30 | Clc1cccc(Nc2nc(NCc3ccccc3Br)c3ccccc3n2)c1 | 12 µM (inactive)
31 | COc1cc2nc(NCc3ccccc3)nc(NCc3ccccc3)c2cc1OC | 8.8 µM
32 | FC(F)(F)c1cccc(Nc2nc(NCc3ccccc3)c3ccccc3n2)c1 | 21 µM (inactive)
33 | COc1cccc2c(NCc3ccccc3)nc(NCc3ccccc3)nc12 | 10 µM (inactive)
34 | O=C(C1CCCN(S(=O)(=O)c2cnc[nH]2)C1)N(CCc1ccccc1)Cc1ccccc1 (stereo unspecified) | 12 µM (inactive)
35 | Brc1ccc2c(NCc3ccccc3)nc(NCc3ccccc3)nc2c1 | 10 µM (inactive)
36 | Fc1cccc(CNc2nc(Cl)nc3ccccc23)c1 | 20 µM (inactive)
37 | Fc1ccccc1-c1nc(NCc2ccccc2)c2ccccc2n1 | 8 µM
38 | Fc1ccccc1CNc1nc(Nc2cccc(Cl)c2)nc2ccccc12 | 7.8 µM
39 | Cc1cc(F)cc(Nc2nc(NCc3ccccc3)c3ccccc3n2)c1 | 5.4 µM
40 | c1ccc(CNc2nc(N3CCOc4ccccc43)nc3ccccc23)cc1 | 7 µM
41 | Clc1cccc(CNc2nc(Cl)nc3ccccc23)c1 | 18 µM (inactive)
42 | COc1c(F)cccc1Nc1nc(NCc2ccccc2)c2ccccc2n1 | 12 µM (inactive)
43 | Clc1cccc(Nc2nc(Nc3ccccc3)c3ccccc3n2)c1 | 12 µM (inactive)
44 | Cc1ccc(C2=[N+]([O-])C3(CCCCC/C3=N\O)N(O)C2(C)C)o1 (stereo unspecified) | > 25 µM (inactive)
45 | COc1ccccc1CNc1nc(Cl)nc2ccccc12 | 19 µM (inactive)
46 | Clc1cccc(Nc2nc(NCc3cccc(Br)c3)c3ccccc3n2)c1 | 9.9 µM
47 | Fc1cccc(CNc2nc(Nc3cccc(Cl)c3)nc3ccccc23)c1 | 6.3 µM
48 | c1ccc(CNc2nc(N3CCNc4ccccc43)nc3ccccc23)cc1 | 6.3 µM
49 | COc1ccc(CNc2nc(Cl)nc3ccccc23)cc1 | 18 µM (inactive)
50 | Cc1ccc(Nc2nc(Nc3cccc(Cl)c3)nc3ccccc23)cc1 | > 30 µM (inactive)
51 | COc1ccc(Cl)cc1Nc1nc(NCc2ccccc2)c2ccccc2n1 | 16 µM (inactive)
52 | CC(=O)Nc1ccc(NC(=O)c2ccccc2F)cc1 | > 25 µM (inactive)
53 | Cc1ccc2c(NCc3ccccc3)nc(NCc3ccccc3)nc2c1 | 6.1 µM

More lines, now with the values ahead:

Row | IC50 | SMILES
54 | > 25 µM (inactive) | Cc1ccccc1CNc1nc(Cl)nc2ccccc12
55 | > 25 µM (inactive) | CN1CCN(S(=O)(=O)c2ccc(NC(=O)c3cccc(S(=O)(=O)N4CCCC4)c3)cc2)CC1
56 | 15 µM (inactive) | Clc1nc(NCc2ccc(Br)cc2)c2ccccc2n1
57 | 3.7 µM | Cc1c(F)cccc1Nc1nc(NCc2ccccc2)c2ccccc2n1
58 | 11 µM (inactive) | Clc1nc(NCc2ccccc2Cl)c2ccccc2n1
59 | > 30 µM (inactive) | O=S(=O)(NC1CCCCC1)c1ccc(Br)cc1
60 | 28 µM (inactive) | CC(C)Sc1oc(-c2ccco2)nc1S(=O)(=O)c1ccc(F)cc1
61 | 10 µM (inactive) | Clc1cccc(Nc2nc(NCc3ccc(Br)cc3)c3ccccc3n2)c1
62 | > 30 µM (inactive) | Brc1cccc2c(NCc3ccccc3)nc(NCc3ccccc3)nc12
63 | 4.7 µM | COc1ccc(Nc2nc(NCc3ccccc3)c3ccccc3n2)cc1F
64 | 7 µM | Cc1ccc(Cl)cc1Nc1nc(NCc2ccccc2)c2ccccc2n1
65 | > 25 µM (inactive) | CC1(C)N(O)CC(c2cccs2)=[N+]1[O-]
66 | 11 µM (inactive) | c1ccc(CNc2nc(N3CCc4ccccc43)nc3ccccc23)cc1
67 | 6.3 µM | Clc1ccc2c(NCc3ccccc3)nc(NCc3ccccc3)nc2c1
68 | 11 µM (inactive) | COc1ccc(CNc2nc(Nc3cccc(Cl)c3)nc3ccccc23)cc1
69 | 22 µM (inactive) | Cc1cccc(CNc2nc(Cl)nc3ccccc23)c1
70 | > 25 µM (inactive) | CC(C)(C)NC(=O)Nc1ccc2nccnc2c1
71 | 21 µM (inactive) | Clc1ccc(Nc2nc(Nc3cccc(Cl)c3)nc3ccccc23)cc1
72 | 13 µM (inactive) | COc1ccc(Nc2nc(Nc3cccc(Cl)c3)nc3ccccc23)cc1
73 | 6.1 µM | Fc1ccc2c(NCc3ccccc3)nc(NCc3ccccc3)nc2c1
74 | 15 µM (inactive) | Fc1ccccc1CNc1nc(Cl)nc2ccccc12
75 | 16 µM (inactive) | Clc1cccc2nc(NCc3ccccc3)nc(NCc3ccccc3)c12
76 | 18 µM (inactive) | Fc1cccc2c(NCc3ccccc3)nc(NCc3ccccc3)nc12
77 | 5.7 µM | Fc1ccc(CNc2nc(Nc3cccc(Cl)c3)nc3ccccc23)cc1
78 | 13 µM (inactive) | Clc1nc(NCc2ccccc2Br)c2ccccc2n1
79 | 21 µM (inactive) | Fc1ccc(CNc2nc(Cl)nc3ccccc23)cc1
80 | 6.6 µM | Clc1ccc2nc(NCc3ccccc3)nc(NCc3ccccc3)c2c1
81 | 19 µM (inactive) | Clc1nc(NCc2cccc(Br)c2)c2ccccc2n1
